Reference: ChEMBL document CHEMBL2375359, “Synthesis and antibacterial evaluation of novel pleuromutilin derivatives” (2013)
In brackets after ≈: the same amount, converted by molar mass.

Key:
Assay type in all cases: functional
Staphylococcus aureus [1] = experiment: Antibacterial activity against methicillin-resistant Staphylococcus aureus at 320 ug/ml after 24 hrs by Oxford cup assay; conditions: read-out: IZ
In short: (§1)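 Oxford cup diffusion: clinical isolate inoculum in 0.9% saline set by McFarland standard, spread evenly on nutrient agar. Cups placed equidistant on the surface and filled with compound solutions prepared as for the agar dilution test, at several concentrations. Inhibition zone measured after 24 h at 37 °C.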

Staphylococcus aureus [2] = experiment: Antibacterial activity against methicillin-resistant Staphylococcus aureus after 48 hrs by agar dilution method
In short: (§2)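 Agar dilution per NCCLS: 2-fold serial dilutions incorporated into hot Mueller-Hinton agar. Clinical isolates grown from blood slants, suspended in sterile 0.90% NaCl to about 10⁵–10⁶ cfu/mL, spotted onto plates. Incubation 36.5 °C, 48 h. MIC taken as the lowest concentration giving complete growth inhibition. Run in triplicate at pH 7.40.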

Staphylococcus aureus [3] = experiment: Antibacterial activity against methicillin-resistant Staphylococcus aureus at 160 ug/ml after 24 hrs by Oxford cup assay; conditions: read-out: IZ; in short: as §1
Streptococcus agalactiae [4] = experiment: Antibacterial activity against Streptococcus agalactiae at 80 ug/ml after 24 hrs by Oxford cup assay; conditions: read-out: IZ
In short: (§3)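 Oxford cup diffusion with clinical isolates. Inoculum made in 0.9% saline to a McFarland standard and spread evenly on nutrient agar. Compound solutions, prepared as for the agar dilution test, were added at the stated concentration to Oxford cups set equidistant on the agar surface. Inhibition zones were measured after 24 h at 37 °C.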

Streptococcus agalactiae [5] = experiment: Antibacterial activity against Streptococcus agalactiae after 48 hrs by agar dilution method
In short: (§4)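 Agar dilution per NCCLS on clinical isolates. 2-fold serial dilutions of compound (2 mL) mixed into 18 mL hot Mueller-Hinton agar. Inoculum from blood slants, adjusted to approx. 10⁵–10⁶ cfu/mL in sterile 0.90% NaCl, then spotted onto the plates. Incubated 36.5 °C, 48 h. MIC is the lowest concentration giving complete growth inhibition. Run in triplicate at pH 7.40.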

Escherichia coli [6] = experiment: Antibacterial activity against Escherichia coli at 160 ug/ml after 24 hrs by Oxford cup assay; conditions: read-out: IZ; in short: as §3
Staphylococcus aureus [7] = experiment: Antibacterial activity against methicillin-resistant Staphylococcus aureus at 80 ug/ml after 24 hrs by Oxford cup assay; conditions: read-out: IZ; in short: as §1
[8] = tested on: Staphylococcus epidermidis; experiment: Antibacterial activity against methicillin-resistant Staphylococcus epidermidis after 48 hrs by agar dilution method; in short: as §2
[9] = tested on: Staphylococcus epidermidis; experiment: Antibacterial activity against methicillin-resistant Staphylococcus epidermidis at 160 ug/ml after 24 hrs by Oxford cup assay; conditions: read-out: IZ; in short: as §1
Streptococcus agalactiae [10] = experiment: Antibacterial activity against Streptococcus agalactiae at 320 ug/ml after 24 hrs by Oxford cup assay; conditions: read-out: IZ; in short: as §3
Streptococcus agalactiae [11] = experiment: Antibacterial activity against Streptococcus agalactiae at 160 ug/ml after 24 hrs by Oxford cup assay; conditions: read-out: IZ; in short: as §3
[12] = tested on: Staphylococcus epidermidis; experiment: Antibacterial activity against methicillin-resistant Staphylococcus epidermidis at 320 ug/ml after 24 hrs by Oxford cup assay; conditions: read-out: IZ; in short: as §1
[13] = tested on: Staphylococcus epidermidis; experiment: Antibacterial activity against methicillin-resistant Staphylococcus epidermidis at 80 ug/ml after 24 hrs by Oxford cup assay; conditions: read-out: IZ; in short: as §1
Escherichia coli [14] = experiment: Antibacterial activity against Escherichia coli after 48 hrs by agar dilution method; in short: as §4
Escherichia coli [15] = experiment: Antibacterial activity against Escherichia coli at 80 ug/ml after 24 hrs by Oxford cup assay; conditions: read-out: IZ; in short: as §3
Escherichia coli [16] = experiment: Antibacterial activity against Escherichia coli at 320 ug/ml after 24 hrs by Oxford cup assay; conditions: read-out: IZ; in short: as §3

SMILES	zone of inhibition at 320 µg/mL (Staphylococcus aureus [1])	MIC (Staphylococcus aureus [2])	zone of inhibition at 160 µg/mL (Staphylococcus aureus [3])	zone of inhibition at 80 µg/mL (Streptococcus agalactiae [4])	MIC (Streptococcus agalactiae [5])	zone of inhibition at 160 µg/mL (Escherichia coli [6])	zone of inhibition at 80 µg/mL (Staphylococcus aureus [7])	MIC [8]	zone of inhibition at 160 µg/mL [9]	zone of inhibition at 320 µg/mL (Streptococcus agalactiae [10])	zone of inhibition at 160 µg/mL (Streptococcus agalactiae [11])	zone of inhibition at 320 µg/mL [12]	zone of inhibition at 80 µg/mL [13]	MIC (Escherichia coli [14])	zone of inhibition at 80 µg/mL (Escherichia coli [15])	zone of inhibition at 320 µg/mL (Escherichia coli [16])
C=C[C@]1(C)C[C@@H](OC(=O)CSC(C)(C)CNC(=O)c2ccccc2Cl)[C@]2(C)[C@H](C)CC[C@]3(CCC(=O)[C@H]32)[C@@H](C)[C@@H]1O	14.2 mm	0.5 µg/mL (≈ 0.827 µM)	12.2 mm	10.6 mm	8 µg/mL (≈ 13.2 µM)	11.9 mm	14.1 mm	1 µg/mL (≈ 1.65 µM)	12.2 mm	10.8 mm	11.2 mm	13.4 mm	11.4 mm	4 µg/mL (≈ 6.62 µM)	11.3 mm	14.5 mm
C=C[C@]1(C)C[C@@H](OC(=O)CSC(C)(C)CNC(=O)c2cccc(Cl)c2)[C@]2(C)[C@H](C)CC[C@]3(CCC(=O)[C@H]32)[C@@H](C)[C@@H]1O	13.5 mm	8 µg/mL (≈ 13.2 µM)	13.1 mm	10.4 mm	32 µg/mL (≈ 53 µM)	10.7 mm	11.9 mm	16 µg/mL (≈ 26.5 µM)	10.6 mm	12.2 mm	13.9 mm	11.9 mm	9.45 mm	8 µg/mL (≈ 13.2 µM)	11.9 mm	15.7 mm
C=C[C@]1(C)C[C@@H](OC(=O)CSC(C)(C)CNC(=O)c2ccc(Cl)cc2)[C@]2(C)[C@H](C)CC[C@]3(CCC(=O)[C@H]32)[C@@H](C)[C@@H]1O	14.6 mm	1 µg/mL (≈ 1.65 µM)	13.8 mm	10.8 mm	4 µg/mL (≈ 6.62 µM)	12.9 mm	11.8 mm	0.5 µg/mL (≈ 0.827 µM)	12.7 mm	14 mm	12.1 mm	12.4 mm	8.72 mm	2 µg/mL (≈ 3.31 µM)	11.8 mm	12.6 mm
C=C[C@]1(C)C[C@@H](OC(=O)CSC(C)(C)CNC(=O)c2ccccc2C)[C@]2(C)[C@H](C)CC[C@]3(CCC(=O)[C@H]32)[C@@H](C)[C@@H]1O	12.3 mm	0.25 µg/mL (≈ 0.428 µM)	11.8 mm	10 mm	0.5 µg/mL (≈ 0.856 µM)	13.7 mm	10.3 mm	16 µg/mL (≈ 27.4 µM)	12.9 mm	12.4 mm	10.9 mm	13.8 mm	10.7 mm	2 µg/mL (≈ 3.43 µM)	12.1 mm	15 mm
C=C[C@]1(C)C[C@@H](OC(=O)CSC(C)(C)CNC(=O)c2cccc(C)c2)[C@]2(C)[C@H](C)CC[C@]3(CCC(=O)[C@H]32)[C@@H](C)[C@@H]1O	13.1 mm	1 µg/mL (≈ 1.71 µM)	13.2 mm	13 mm	2 µg/mL (≈ 3.43 µM)	13.7 mm	11.2 mm	16 µg/mL (≈ 27.4 µM)	10.8 mm	13.6 mm	13 mm	12.4 mm	9.9 mm	8 µg/mL (≈ 13.7 µM)	11.3 mm	15.5 mm
C=C[C@]1(C)C[C@@H](OC(=O)CSC(C)(C)CNC(=O)c2ccc(C)cc2)[C@]2(C)[C@H](C)CC[C@]3(CCC(=O)[C@H]32)[C@@H](C)[C@@H]1O	12.6 mm	0.25 µg/mL (≈ 0.428 µM)	11.5 mm	9.82 mm	0.5 µg/mL (≈ 0.856 µM)	15.1 mm	10.4 mm	16 µg/mL (≈ 27.4 µM)	10.3 mm	12.3 mm	10.9 mm	12.1 mm	10.9 mm	4 µg/mL (≈ 6.85 µM)	9.8 mm	16.6 mm
C=C[C@]1(C)C[C@@H](OC(=O)CSC(C)(C)CNC(=O)c2ccccc2OC)[C@]2(C)[C@H](C)CC[C@]3(CCC(=O)[C@H]32)[C@@H](C)[C@@H]1O	12.4 mm	0.25 µg/mL (≈ 0.417 µM)	12.1 mm	11.8 mm	2 µg/mL (≈ 3.33 µM)	15.5 mm	9.5 mm	8 µg/mL (≈ 13.3 µM)	12.5 mm	13.7 mm	13 mm	13.5 mm	10.8 mm	4 µg/mL (≈ 6.67 µM)	12.4 mm	17.4 mm
C=C[C@]1(C)C[C@@H](OC(=O)CSC(C)(C)CNC(=O)c2cccc(OC)c2)[C@]2(C)[C@H](C)CC[C@]3(CCC(=O)[C@H]32)[C@@H](C)[C@@H]1O	12.8 mm	2 µg/mL (≈ 3.33 µM)	13 mm	12.6 mm	4 µg/mL (≈ 6.67 µM)	13.3 mm	11.8 mm	32 µg/mL (≈ 53.3 µM)	11.7 mm	13.4 mm	12.4 mm	12.5 mm	11.4 mm	8 µg/mL (≈ 13.3 µM)	12.2 mm	14.3 mm
C=C[C@]1(C)C[C@@H](OC(=O)CSC(C)(C)CNC(=O)c2ccc(OC)cc2)[C@]2(C)[C@H](C)CC[C@]3(CCC(=O)[C@H]32)[C@@H](C)[C@@H]1O	19.7 mm	0.25 µg/mL (≈ 0.417 µM)	18.4 mm	16 mm	0.5 µg/mL (≈ 0.834 µM)	17.1 mm	15.3 mm	2 µg/mL (≈ 3.33 µM)	15.2 mm	16.6 mm	15.9 mm	18.3 mm	14.4 mm	1 µg/mL (≈ 1.67 µM)	15.7 mm	18.5 mm
C=C[C@]1(C)C[C@@H](OC(=O)CSC(C)(C)CNC(=O)c2ccccc2N)[C@]2(C)[C@H](C)CC[C@]3(CCC(=O)[C@H]32)[C@@H](C)[C@@H]1O	19.6 mm	1 µg/mL (≈ 1.71 µM)	18.9 mm	12 mm	0.5 µg/mL (≈ 0.855 µM)	13.7 mm	16.6 mm	0.5 µg/mL (≈ 0.855 µM)	16 mm	11.9 mm	11.8 mm	17.4 mm	15.3 mm	2 µg/mL (≈ 3.42 µM)	13.1 mm	13.8 mm
C=C[C@]1(C)C[C@@H](OC(=O)CSC(C)(C)CNC(=O)c2cccc(N)c2)[C@]2(C)[C@H](C)CC[C@]3(CCC(=O)[C@H]32)[C@@H](C)[C@@H]1O	10.2 mm	2 µg/mL (≈ 3.42 µM)	10.8 mm	8.86 mm	0.5 µg/mL (≈ 0.855 µM)	12.5 mm	9.56 mm	1 µg/mL (≈ 1.71 µM)	9.72 mm	9.66 mm	9.8 mm	11.2 mm	9.63 mm	8 µg/mL (≈ 13.7 µM)	9.94 mm	10.7 mm
C=C[C@]1(C)C[C@@H](OC(=O)CSC(C)(C)CNC(=O)c2ccc(N)cc2)[C@]2(C)[C@H](C)CC[C@]3(CCC(=O)[C@H]32)[C@@H](C)[C@@H]1O	22.2 mm	0.25 µg/mL (≈ 0.427 µM)	21.6 mm	10.9 mm	0.5 µg/mL (≈ 0.855 µM)	17.8 mm	20.6 mm	0.5 µg/mL (≈ 0.855 µM)	18.1 mm	11.4 mm	11.6 mm	17.9 mm	17.3 mm	2 µg/mL (≈ 3.42 µM)	18.1 mm	18.8 mm
